Values after ≈ are worked out from the molar mass of the structure shown.
Assays:
[1] = test system: Penicillium ochrochloron; experiment: Antifungal activity against Penicillium ochrochloron ATCC 9112 after 72 hrs by serial dilution method; assay type: functional; conditions: ATCC 9112, 72 h
Method in brief: (§1)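 Modified microdilution MIC. Spores were washed from malt agar cultures with sterile 0.85% saline containing 0.1% Tween 80 and adjusted to about 1.0 × 10^5 per 100 µl well in malt broth. Compounds were dissolved in DMSO (1 mg/ml). Plates incubated 72 h at 28 °C. MIC is the lowest concentration with no visible growth under a binocular microscope. Bifonazole and ketoconazole were the references.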

[2] = test system: Aspergillus fumigatus; experiment: Antifungal activity against Aspergillus fumigatus human isolate after 72 hrs by serial dilution method; assay type: functional; method in brief: as §1
[3] = test system: Escherichia coli; experiment: Antibacterial activity against Escherichia coli ATCC 35210 treated for 24 hrs followed by sub-cultivated for 72 hrs by micro dilution method; assay type: functional
Method in brief: (§2)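 2 µl from each well was serially subcultured into 100 µl fresh broth per well and incubated a further 72 h. MBC is the lowest concentration with no visible growth, taken as 99.5% killing of the original inoculum. Streptomycin and ampicillin were the positive controls.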

[4] = test system: Listeria monocytogenes; experiment: Antibacterial activity against Listeria monocytogenes NCTC 7973 treated for 24 hrs followed by sub-cultivated for 72 hrs by micro dilution method; assay type: functional; method in brief: as §2
[5] = test system: Salmonella typhimurium; experiment: Antibacterial activity against Salmonella Typhimurium ATCC 13311 after 24 hrs by micro dilution method; assay type: functional, Salmonella enterica subsp. enterica serovar Typhimurium; conditions: Salmonella enterica, ATCC 13311, 24 h
Method in brief: (§3)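 Microdilution MIC in 96-well plates. Bacterial suspensions adjusted in sterile saline to 1.0 × 10^5 CFU/ml, giving 1.0 × 10^4 cfu per well in LB broth. Compounds tested at up to 1 mg/ml. Plates incubated 24 h. MIC taken as the lowest concentration with no visible growth under a binocular microscope. OD at 655 nm was also read against a blank and the positive control. Streptomycin and ampicillin were the positive controls.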

[6] = test system: Penicillium ochrochloron; experiment: Antifungal activity against Penicillium ochrochloron ATCC 9112 treated for 72 hrs followed by sub-cultivated for 5 days by serial dilution method; assay type: functional
Method in brief: (§4)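 MFC obtained after the 72 h, 28 °C malt-broth microdilution (spore inoculum about 1.0 × 10^5 per well, compounds from 1 mg/ml DMSO). 2 µl was serially subcultured into 100 µl broth per well and incubated a further 5 days at 28 °C. MFC is the lowest concentration with no visible growth, taken as 99.5% killing of the original inoculum.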

[7] = test system: Salmonella typhimurium; experiment: Antibacterial activity against Salmonella Typhimurium ATCC 13311 treated for 24 hrs followed by sub-cultivated for 72 hrs by micro dilution method; assay type: functional, Salmonella enterica subsp. enterica serovar Typhimurium; conditions: Salmonella enterica; method in brief: as §2
[8] = test system: Enterobacter cloacae; experiment: Antibacterial activity against Enterobacter cloacae human isolate treated for 24 hrs followed by sub-cultivated for 72 hrs by micro dilution method; assay type: functional; method in brief: as §2
[9] = test system: Bacillus cereus; experiment: Antibacterial activity against Bacillus cereus clinical isolate after 24 hrs by micro dilution method; assay type: functional; method in brief: as §3
[10] = test system: Micrococcus flavus; experiment: Antibacterial activity against Micrococcus flavus ATCC 10240 after 24 hrs by micro dilution method; assay type: functional; conditions: ATCC 10240, 24 h; method in brief: as §3
[11] = test system: Aspergillus flavus; experiment: Antifungal activity against Aspergillus flavus ATCC 9643 treated for 72 hrs followed by sub-cultivated for 5 days by serial dilution method; assay type: functional; method in brief: as §4
[12] = test system: Bacillus cereus; experiment: Antibacterial activity against Bacillus cereus clinical isolate treated for 24 hrs followed by sub-cultivated for 72 hrs by micro dilution method; assay type: functional; method in brief: as §2
[13] = test system: Aspergillus niger; experiment: Antifungal activity against Aspergillus niger ATCC 6275 treated for 72 hrs followed by sub-cultivated for 5 days by serial dilution method; assay type: functional; method in brief: as §4
[14] = test system: Micrococcus flavus; experiment: Antibacterial activity against Micrococcus flavus ATCC 10240 treated for 24 hrs followed by sub-cultivated for 72 hrs by micro dilution method; assay type: functional; method in brief: as §2
[15] = test system: Talaromyces funiculosus; experiment: Antifungal activity against Penicillium funiculosum ATCC 36839 treated for 72 hrs followed by sub-cultivated for 5 days by serial dilution method; assay type: functional; method in brief: as §4
[16] = test system: Aspergillus flavus; experiment: Antifungal activity against Aspergillus flavus ATCC 9643 after 72 hrs by serial dilution method; assay type: functional; conditions: ATCC 9643, 72 h; method in brief: as §1
[17] = test system: Aspergillus fumigatus; experiment: Antifungal activity against Aspergillus fumigatus human isolate treated for 72 hrs followed by sub-cultivated for 5 days by serial dilution method; assay type: functional; method in brief: as §4
[18] = test system: Trichoderma viride; experiment: Antifungal activity against Trichoderma viride IAM 5061 after 72 hrs by serial dilution method; assay type: functional; conditions: IAM 5061, 72 h; method in brief: as §1
[19] = test system: Escherichia coli; experiment: Antibacterial activity against Escherichia coli ATCC 35210 after 24 hrs by micro dilution method; assay type: functional; conditions: ATCC 35210, 24 h; method in brief: as §3
[20] = test system: Trichoderma viride; experiment: Antifungal activity against Trichoderma viride IAM 5061 treated for 72 hrs followed by sub-cultivated for 5 days by serial dilution method; assay type: functional; method in brief: as §4
[21] = test system: Staphylococcus aureus; experiment: Antibacterial activity against Staphylococcus aureus ATCC 6538 after 24 hrs by micro dilution method; assay type: functional; conditions: ATCC 6538, 24 h; method in brief: as §3
[22] = test system: Aspergillus versicolor; experiment: Antifungal activity against Aspergillus versicolor ATCC 11730 treated for 72 hrs followed by sub-cultivated for 5 days by serial dilution method; assay type: functional; method in brief: as §4
[23] = test system: Aspergillus niger; experiment: Antifungal activity against Aspergillus niger ATCC 6275 after 72 hrs by serial dilution method; assay type: functional; conditions: ATCC 6275, 72 h; method in brief: as §1
[24] = test system: Aspergillus versicolor; experiment: Antifungal activity against Aspergillus versicolor ATCC 11730 after 72 hrs by serial dilution method; assay type: functional; conditions: ATCC 11730, 72 h; method in brief: as §1
[25] = test system: Staphylococcus aureus; experiment: Antibacterial activity against Staphylococcus aureus ATCC 6538 treated for 24 hrs followed by sub-cultivated for 72 hrs by micro dilution method; assay type: functional; method in brief: as §2
[26] = test system: Listeria monocytogenes; experiment: Antibacterial activity against Listeria monocytogenes NCTC 7973 after 24 hrs by micro dilution method; assay type: functional; conditions: NCTC 7973, 24 h; method in brief: as §3
[27] = test system: Pseudomonas aeruginosa; experiment: Antibacterial activity against Pseudomonas aeruginosa ATCC 27853 after 24 hrs by micro dilution method; assay type: functional; conditions: ATCC 27853, 24 h; method in brief: as §3
[28] = test system: Talaromyces funiculosus; experiment: Antifungal activity against Penicillium funiculosum ATCC 36839 after 72 hrs by serial dilution method; assay type: functional; conditions: ATCC 36839, 72 h; method in brief: as §1
[29] = test system: Fulvia fulva; experiment: Antifungal activity against Fulvia fulva treated for 72 hrs followed by sub-cultivated for 5 days by serial dilution method; assay type: functional; method in brief: as §4
[30] = test system: Fulvia fulva; experiment: Antifungal activity against Fulvia fulva after 72 hrs by serial dilution method; assay type: functional; method in brief: as §1
[31] = test system: Enterobacter cloacae; experiment: Antibacterial activity against Enterobacter cloacae human isolate after 24 hrs by micro dilution method; assay type: functional; method in brief: as §3
[32] = test system: Pseudomonas aeruginosa; experiment: Antibacterial activity against Pseudomonas aeruginosa ATCC 27853 treated for 24 hrs followed by sub-cultivated for 72 hrs by micro dilution method; assay type: functional; method in brief: as §2

| MIC [1] | MIC [2] | MIC [5] | MIC [9] | MIC [10] | MIC [16] | MIC [18] | MIC [19] | Compound | MBC [3] | MBC [4] | MFC [6] | MBC [7] | MBC [8] | MFC [11] | MBC [12] | MFC [13] | MBC [14] | MFC [15] | MFC [17] | MFC [20] | other results |
| --- | --- | --- | --- | --- | --- | --- | --- | --- | --- | --- | --- | --- | --- | --- | --- | --- | --- | --- | --- | --- | --- |
| 250 µM (≈ 99.6 µg/mL) | 130 µM (≈ 51.8 µg/mL) | 130 µM (≈ 51.8 µg/mL) | 250 µM (≈ 99.6 µg/mL) | 250 µM (≈ 99.6 µg/mL) | 250 µM (≈ 99.6 µg/mL) | 130 µM (≈ 51.8 µg/mL) | 630 µM (≈ 251 µg/mL) | CCCCNc1nnc(Cc2cc(OC)c(OC)cc2S(=O)(=O)N(C)C)o1 | 630 µM (≈ 251 µg/mL) | 750 µM (≈ 299 µg/mL) | 750 µM (≈ 299 µg/mL) | 250 µM (≈ 99.6 µg/mL) | 750 µM (≈ 299 µg/mL) | 750 µM (≈ 299 µg/mL) | 250 µM (≈ 99.6 µg/mL) | 750 µM (≈ 299 µg/mL) | 500 µM (≈ 199 µg/mL) | 500 µM (≈ 199 µg/mL) | 250 µM (≈ 99.6 µg/mL) | 130 µM (≈ 51.8 µg/mL) | MIC [21]: 250 µM (≈ 99.6 µg/mL); MFC [22]: 750 µM (≈ 299 µg/mL); MIC [23]: 250 µM (≈ 99.6 µg/mL); MIC [24]: 250 µM (≈ 99.6 µg/mL); MBC [25]: 380 µM (≈ 151 µg/mL); MIC [26]: 250 µM (≈ 99.6 µg/mL); MIC [27]: 130 µM (≈ 51.8 µg/mL); MIC [28]: 250 µM (≈ 99.6 µg/mL); MFC [29]: 250 µM (≈ 99.6 µg/mL); MIC [30]: 130 µM (≈ 51.8 µg/mL); MIC [31]: 630 µM (≈ 251 µg/mL); MBC [32]: 250 µM (≈ 99.6 µg/mL) |
| 130 µM (≈ 51.8 µg/mL) | 130 µM (≈ 51.8 µg/mL) | 130 µM (≈ 51.8 µg/mL) | 390 µM (≈ 155 µg/mL) | 250 µM (≈ 99.6 µg/mL) | 130 µM (≈ 51.8 µg/mL) | 60 µM (≈ 23.9 µg/mL) | 390 µM (≈ 155 µg/mL) | COc1cc(Cc2nnc(NC(C)(C)C)o2)c(S(=O)(=O)N(C)C)cc1OC | 390 µM (≈ 155 µg/mL) | 390 µM (≈ 155 µg/mL) | 380 µM (≈ 151 µg/mL) | 250 µM (≈ 99.6 µg/mL) | 630 µM (≈ 251 µg/mL) | 250 µM (≈ 99.6 µg/mL) | 390 µM (≈ 155 µg/mL) | 380 µM (≈ 151 µg/mL) | 500 µM (≈ 199 µg/mL) | 250 µM (≈ 99.6 µg/mL) | 250 µM (≈ 99.6 µg/mL) | 130 µM (≈ 51.8 µg/mL) | MIC [21]: 250 µM (≈ 99.6 µg/mL); MFC [22]: 380 µM (≈ 151 µg/mL); MIC [23]: 250 µM (≈ 99.6 µg/mL); MIC [24]: 130 µM (≈ 51.8 µg/mL); MBC [25]: 500 µM (≈ 199 µg/mL); MIC [26]: 250 µM (≈ 99.6 µg/mL); MIC [27]: 390 µM (≈ 155 µg/mL); MIC [28]: 130 µM (≈ 51.8 µg/mL); MFC [29]: 250 µM (≈ 99.6 µg/mL); MIC [30]: 250 µM (≈ 99.6 µg/mL); MIC [31]: 630 µM (≈ 251 µg/mL); MBC [32]: 390 µM (≈ 155 µg/mL) |

— ChEMBL document CHEMBL1944580, “Synthesis of novel sulfonamide-1,2,4-triazoles, 1,3,4-thiadiazoles and 1,3,4-oxadiazoles, as potential antibacterial and antifungal agents. Biological evaluation and conformational analysis studies” (2012)
